Measured values reported in ChEMBL document CHEMBL4382237, “Design, Synthesis, and Biological Evaluation of 2-Nitroimidazopyrazin-one/-es with Antitubercular and Antiparasitic Activity” (J Med Chem, 2018).
≈ marks a conversion by molar mass, not a printed value. Calls of active or inactive are those of the source. No cut-off for these calls is given here.

Legend:
[1] = tested on: Entamoeba histolytica; assay: Antiparasitic activity against Entamoeba histolytica HM-1:IMSS trophozoites after 24 to 48 hrs by CellTiter-Glo luminescent cell viability assay; type: functional, organism-based
Outline: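 Axenic trophozoites were kept in TYI-S-33 with penicillin (100 U/mL) and streptomycin (100 µg/mL) and harvested in log phase. 5000 parasites per well were exposed to a final 8-point two-fold series of 0.39–50 µM, from 10 mM DMSO stocks. Plates were incubated 24–48 h at 37 °C under anaerobic conditions. ATP luminescence viability was read in triplicate. Percent inhibition is given at the highest concentration tested.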

[2] = buffer, 24 h, 200 µM
[3] = tested on: Trypanosoma brucei brucei; assay: Antiparasitic activity against bloodstream form of Trypanosoma brucei brucei strain 427 after 48 hrs by resazurin dye-based assay; type: functional, organism-based; conditions: for IC50: strain 427, 48 h
[4] = tested on: Mycobacterium tuberculosis; assay: Antibacterial activity against non-replicating Mycobacterium tuberculosis H37Rv after 5 days under hypoxic condition by resazurin dye-based fluorescence assay; type: functional; conditions: 120 h
Outline: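 Same H37Rv inoculum (OD600 0.001, ~2 x 10^4 CFU/mL) in 7H9S with serially diluted compound. Plates held 5 days at 0.1% oxygen, then resazurin plus Tween-80 added.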

[5] = tested on: Giardia intestinalis; assay: Antiparasitic activity against Giardia lamblia WB trophozoites after 24 to 48 hrs by CellTiter-Glo luminescent cell viability assay; conditions: Giardia duodenalis
[6] = physchem; conditions: PBS, pH 7.4
[7] = buffer, pH 7.4, 24 h, 200 µM
[8] = physchem; conditions: water
[9] = tested on: Klebsiella pneumoniae; assay: Antibacterial activity against Klebsiella pneumoniae 700603 by broth microdilution assay; type: functional
Outline: (§1)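 Broth microdilution run essentially per an earlier report. MIC taken as the lowest concentration with no visible growth. Replicates typically agreed within one 2-fold dilution. The median MIC is reported, with a range where the median fell between two tested concentrations.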

[10] = tested on: HEK293; assay: Cytotoxicity against HEK293 cells after 24 hrs by resazurin dye-based fluorescence assay; type: cell-based; conditions: human, hek293, 24 h
Outline: (§2)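 HEK293 (3000/well) and HepG2 (5000/well) were grown 24 h in DMEM with 10% FBS at 37 °C, 5% CO2. Cells were then exposed 24 h to a dilution series up to 100 µM (0.5% DMSO). 5 µM resazurin was added for 2 h, read at ex 560/em 590. 1% Triton X-100 served as lysis control. CC50 was derived from the curves.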

[11] = tested on: Mycobacterium tuberculosis; assay: Antibacterial activity against non-replicating Mycobacterium tuberculosis H37Rv assessed as inhibition of bacterial growth at 0.125 to 8 ug/ml after 5 days under hypoxic condition by resazurin dye-based fluorescence assay relative to control; type: functional
[12] = tested on: Cryptococcus neoformans; assay: Antifungal activity against Cryptococcus neoformans H99 ATCC […] broth microdilution assay; type: functional; conditions: var. grubii H99 ATCC 208821; outline: as §1
[13] = tested on: Acinetobacter baumannii; assay: Antibacterial activity against Acinetobacter baumannii ATCC 19606 by broth microdilution assay; type: functional; conditions: ATCC 19606 = CIP 70.34 = JCM 6841; outline: as §1
[14] = tested on: Candida albicans; assay: Antifungal activity against Candida albicans ATCC 90028 by broth microdilution assay; type: functional; outline: as §1
[15] = tested on: Staphylococcus aureus; assay: Antibacterial activity against methicillin-resistant Staphylococcus aureus ATCC […] by broth microdilution assay; type: functional
[16] = tested on: Escherichia coli; assay: Antibacterial activity against Escherichia coli ATCC 25922 by broth microdilution assay; type: functional; outline: as §1
[17] = tested on: Mycobacterium tuberculosis; assay: Antibacterial activity against Mycobacterium tuberculosis H37Rv after 5 days under normoxic condition by resazurin dye-based fluorescence assay; type: functional, organism-based
Outline: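 H37Rv grown in 7H9/ADC/glycerol/Tyloxapol to mid-exponential phase, diluted to OD600 0.001 (~2 x 10^4 CFU/mL) in 7H9S with serially diluted compound. Incubated 5 days at 37 °C, then resazurin and Tween-80 added. Fluorescence (ex 530/em 590 nm) read after 24 h, normalised to no-drug and no-bacteria wells.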

[18] = tested on: Pseudomonas aeruginosa; assay: Antibacterial activity against Pseudomonas aeruginosa ATCC 27853 by broth microdilution assay; type: functional; outline: as §1
[19] = tested on: HepG2; assay: Cytotoxicity against human HepG2 cells after 24 hrs by resazurin dye-based fluorescence assay; type: cell-based; conditions: hepg2, 24 h; outline: as §2
[20] = tested on: Giardia intestinalis; assay: Antiparasitic activity against Giardia lamblia WB trophozoites after 24 to 48 hrs by CellTiter-Glo luminescent cell viability assay; conditions: Giardia duodenalis
[21] = Metabolic stability in human plasma assessed as parent compound remaining at 3 uM after 2 hrs by LC-MS/MS analysis
[22] = Protein binding in human plasma at 5 uM after 30 mins by LC-MS/MS analysis based ultrafiltration method; conditions: 0.5 h
[23] = Metabolic stability in human liver microsomes assessed as parent compound remaining at 3 uM after 2 hrs by LC-MS/MS analysis
[24] = Metabolic stability in CD-1 mouse liver microsomes assessed as parent compound remaining at 3 uM after 2 hrs by LC-MS/MS analysis
[25] = Metabolic stability in CD-1 mouse plasma assessed as parent compound remaining at 3 uM after 2 hrs by LC-MS/MS analysis
[26] = Apparent permeability across basolateral to apical side in human Caco2 cells assessed as mean drug recovery at 2 uM after 2 hrs by lucifer yellow dye-based LC-MS/MS analysis; conditions: Caco-2
[27] = Apparent permeability across apical to basolateral side in human Caco2 cells at 2 uM after 2 hrs by lucifer yellow dye-based LC-MS/MS analysis; conditions: caco-2, 2 h
[28] = Apparent permeability across basolateral to apical side in human Caco2 cells at 2 uM after 2 hrs by lucifer yellow dye-based LC-MS/MS analysis; conditions: caco-2, 2 h
[29] = tested on: Clostridioides difficile; assay: Antibacterial activity against Clostridium difficile 630 ATCC BAA-1382 by broth microdilution assay; type: functional; outline: as §1
[30] = Apparent permeability across apical to basolateral side in human Caco2 cells assessed as mean drug recovery at 2 uM after 2 hrs by lucifer yellow dye-based LC-MS/MS analysis; conditions: caco-2, 2 h
[31] = tested on: Mycobacterium tuberculosis; assay: Antibacterial activity against non-replicating Mycobacterium tuberculosis H37Rv assessed as inhibition of bacterial growth at 0.06 to 16 ug/ml after 5 days under hypoxic condition by resazurin dye-based fluorescence assay relative to control; type: functional; conditions: at 0.06 to 16 µg/mL

SMILES: CC(=O)OCCn1c(-c2ccccc2)cn2cc([N+](=O)[O-])nc2c1=O
- IC50 ([1]; read-out: IC50): 34 µM
- IC50 ([1]; read-out: pIC50 (converted)): 31.6 µM
- log(Kinetic_solubility) [2]: > -4
- IC50 ([3]; read-out: IC50): 0.86 µM
- IC50 ([3]; read-out: pIC50 (converted)): 0.794 µM
- MIC [4]: > 32 µg/mL
- IC50 [5]: 11 µM
- IC50 ([5]; read-out: pIC50 (converted)): 10 µM
- solubility kinetic at 24 h, 200 µM [6]: > 100 µM
- log(Kinetic_solubility) [7]: > -4
- solubility kinetic at 24 h, 200 µM [8]: > 100 µM

SMILES: Cc1cccc(Cn2ccn3cc([N+](=O)[O-])nc3c2=O)c1
- MIC [9]: > 32 µg/mL
- CC50 [10]: > 100 µM
- growth inhibition (GI) [11]: 70 - 90%
- MIC [12]: > 32 µg/mL
- MIC [13]: > 32 µg/mL
- IC50 ([3]; read-out: IC50): 5.4 µM
- IC50 ([3]; read-out: pIC50 (converted)): 5.01 µM
- MIC [14]: > 32 µg/mL
- IC50 [5]: 9 µM
- IC50 ([5]; read-out: pIC50 (converted)): 10 µM
- MIC [15]: > 32 µg/mL
- MIC [16]: > 32 µg/mL
- MIC [17]: 0.06 µg/mL (≈ 0.211 µM)
- MIC [18]: > 32 µg/mL
- CC50 [19]: > 100 µM

SMILES: O=c1c2nccn2ccn1Cc1ccc(F)cc1
- Activity [1]: inactive
- Activity [3]: inactive
- Activity [20]: inactive

SMILES: O=c1c2nccn2ccn1Cc1ccccc1
- Activity [1]: inactive
- Activity [3]: inactive
- Activity [20]: inactive

SMILES: Cc1cn2cc([N+](=O)[O-])nc2c(OCc2ccc(OC(F)(F)F)cc2)n1
- IC50 ([1]; read-out: IC50): 9.5 µM
- IC50 ([1]; read-out: pIC50 (converted)): 10 µM
- Stability [21]: 94%
- PPB [22]: > 99%
- IC50 ([3]; read-out: IC50): > 40 µM
- IC50 ([3]; read-out: pIC50 (converted)): > 39.8 µM
- MIC [4]: > 32 µg/mL
- Stability [23]: 69%
- Stability [24]: 7.9%
- Stability [25]: > 99%
- IC50 [5]: 7.4 µM
- IC50 ([5]; read-out: pIC50 (converted)): 7.94 µM
- MIC [17]: >32 µg/mL

SMILES: O=c1c2nc([N+](=O)[O-])cn2ccn1Cc1ccc(OC(F)(F)F)cc1
- Stability [21]: > 99%
- PPB [22]: 98%
- Stability [23]: > 99%
- Stability [24]: > 99%
- Stability [25]: > 99%
- recovery at 2 h, 2 µM [26]: 97%
- Papp [27]: 25 ×10⁻⁶ cm/s
- Papp [28]: 22 ×10⁻⁶ cm/s
- MIC [29]: > 64 µg/mL
- Drug recovery [30]: 83%

SMILES: Cc1cn2cc([N+](=O)[O-])nc2c(=O)n1Cc1ccc(OC(F)(F)F)cc1
- IC50 ([1]; read-out: IC50): > 50 µM
- IC50 ([1]; read-out: pIC50 (converted)): > 50.1 µM
- Stability [21]: 92%
- PPB [22]: 98%
- IC50 ([3]; read-out: IC50): 0.41 µM
- IC50 ([3]; read-out: pIC50 (converted)): 3.98 µM
- MIC [4]: > 32 µg/mL
- Stability [23]: > 99%
- Stability [24]: > 99%
- Stability [25]: 99%
- IC50 [5]: 5.8 µM
- IC50 ([5]; read-out: pIC50 (converted)): 6.31 µM
- MIC [17]: >32 µg/mL

SMILES: O=c1c2nc([N+](=O)[O-])cn2ccn1Cc1cccc(C(F)(F)F)c1
- MIC [9]: > 32 µg/mL
- growth inhibition (GI) [31]: 70 - 90%
- CC50 [10]: > 100 µM
- MIC [12]: > 32 µg/mL
- MIC [13]: > 32 µg/mL
- IC50 ([3]; read-out: IC50): 5.3 µM
- IC50 ([3]; read-out: pIC50 (converted)): 5.01 µM
- MIC [14]: > 32 µg/mL
- IC50 [5]: 7.1 µM
- IC50 ([5]; read-out: pIC50 (converted)): 7.94 µM
- MIC [15]: > 32 µg/mL
- MIC [16]: > 32 µg/mL
- MIC [17]: 0.06 µg/mL (≈ 0.177 µM)
- MIC [18]: > 32 µg/mL
- solubility kinetic at 24 h, 200 µM [6]: < 5 µM
- CC50 [19]: > 100 µM
- solubility kinetic at 24 h, 200 µM [8]: < 5 µM
